Bioassay records from PubChem BioAssay.
INS promoter inh = inhibitors of insulin promoter-driven GFP, primary screen, imaging, TRM-6 cells (human fetal islet line), eGFP reporter, cell count; AID 1273, 2008; 130,000 tested, 0.9% active; reporter expression induced with tamoxifen; inhibition, % at 2 µM;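 active = inhibition above the mean plus 3 SD, with well images judged a real hit on visual review, cut at about 60% in these data, passing the limit was not always enough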
BB579 growth dn = growth inhibitors of yeast BB579 in restrictive medium, primary screen, yeast lifespan-shortening project, S. cerevisiae. inhibition, % at 10 µM. 140,000 tested, 0.51% active. OD615, 48 h;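 active = inhibition above a set limit, 3 SD over the mean compound inhibition, cut at about 44% in these data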
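Test system: DeaD yeast strain BB579 / Buffer or medium: restrictive glucose-based CSMM-D medium / Doses: single 10 µM dose / Schedule: 4 h cell preincubation, 48 h compound exposure, 30 °C humidified / Technique: culture absorbance at 615 nm / Controls: amphotericin B positive control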
MDM2 E3 inh = MDM2-luciferase reporter signal enhancers, primary screen, MDM2 E3 ligase inhibitor project, cell-based, luminescence, 1536-well; AID 1230, 2008; E3 ubiquitin-protein ligase Mdm2 (Homo sapiens), Q00987; cell-based MDM2 ubiquitination luciferase reporter, 2 h; 0 = plate control, 100 = twice control, blank-subtracted; signal enhancement, % at 5 µM; 210,000 tested, 0.11% active;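 active = signal enhancement of 30% or more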;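 also: luminescence tracks abundance of the self-degrading MDM2-luciferase fusion protein; higher signal means inhibition of MDM2 E3 ligase activity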
Target sequence (Q00987 whole entry, looked up, the tested form may be a part): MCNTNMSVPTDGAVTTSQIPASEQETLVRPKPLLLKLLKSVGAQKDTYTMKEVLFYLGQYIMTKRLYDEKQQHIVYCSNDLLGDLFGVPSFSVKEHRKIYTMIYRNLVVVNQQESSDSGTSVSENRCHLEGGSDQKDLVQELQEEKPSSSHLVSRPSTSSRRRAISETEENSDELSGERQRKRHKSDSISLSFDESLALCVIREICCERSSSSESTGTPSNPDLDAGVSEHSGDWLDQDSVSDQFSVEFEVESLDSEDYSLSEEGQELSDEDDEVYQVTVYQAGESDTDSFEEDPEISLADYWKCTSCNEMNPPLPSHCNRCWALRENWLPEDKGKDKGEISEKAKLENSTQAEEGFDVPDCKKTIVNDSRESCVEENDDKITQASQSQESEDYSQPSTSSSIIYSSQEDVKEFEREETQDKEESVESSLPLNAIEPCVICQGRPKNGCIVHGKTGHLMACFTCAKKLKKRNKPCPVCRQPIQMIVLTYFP
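Material: Stable MDM2–luciferase fusion reporter cells | Amount: 2000 cells seeded into each well | Dosing: One concentration, 5 µM, with 0.2% DMSO | Incubation: 4 h cell settling then 2 h compound exposure, 37 °C | Measured by: Luciferase luminescence | Read-out basis: % enhancement relative to plate controls after blank subtraction | Benchmarks: Control and blank well means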
RAM inhibit = inhibitors of the yeast RAM network, primary screen, dse1pr::URA3 reporter, 5-FOA selection; 190,000 tested, 1.8% active; inhibition, % at 50 µM; S. cerevisiae dse1pr::URA3 reporter, 5-FOA growth OD615, 2 d; analog-sensitive cbk1-as2 kinase mutant strain; AID 868, 2007;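 active = inhibition above a set limit, 3 SD over mean compound inhibition, cut at about 8.4% in these data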;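 also: 0% = DMSO-only wells with no growth and 100% = 10 µM 1-NA-PP1 full growth; inhibition rescues growth on 5-FOA so higher OD means more RAM inhibition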
Yeast life ext = compounds extending yeast replicative lifespan, primary screen, S. cerevisiae, OD615; S. cerevisiae growth with nicotinamide; deaD strain in restrictive glucose medium; inhibition of the nicotinamide effect, % at 10 µM; 130,000 tested, 0.68% active; AID 775, 2007;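 active = inhibition above a set limit, placed 3 SD over the median of all compounds, cut at about 26% in these data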;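 also: 0% = nicotinamide-treated wells and 100% = cells grown without nicotinamide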
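Measured by: optical density (absorbance) at 615 nm; System: modified budding yeast, DeaD strain; Medium: restrictive CSMM-D dextrose medium; Timing: 4 h preincubation then 48 h treatment at 30 °C.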
Measles CPE = compounds protecting cells from measles virus cytopathic effect, primary screen, measles RdRp inhibitor project, single point, MLSMR library, absorbance; Measles virus-infected cells, CPE protection; AID 841, 2007; protection (pct of control), % at 4 µM; 140,000 tested, 1.5% active; in the data active = protection mostly above about 24%, no sharp cut-off; inactive = mostly below about 26%
An asterisk follows results filed as active. Hits are enriched below; roughly 4% of the tested compounds scored in any of these assays.

`O=C(CCCCCN1C(=O)c2ccccc2C1=O)Oc1ccc2c3c(c(=O)oc2c1)CCC3` gave INS promoter inh -6, BB579 growth dn -50, MDM2 E3 inh -6, RAM inhibit 11*, Yeast life ext 23 and Measles CPE 16.
For COc1ccc(C(=O)NC2CCN(C(=S)Nc3cccc(C)c3C)CC2)cc1 the results were INS promoter inh 16, BB579 growth dn -49, MDM2 E3 inh -11, RAM inhibit 8.6*, Yeast life ext -2 and Measles CPE 4.
Cc1cccc(C)c1Nc1c(-c2ccc(N3CCOCC3)cc2)nc2ncccn12 was read as INS promoter inh 38, BB579 growth dn 11, RAM inhibit 0, Yeast life ext -1 and Measles CPE 6.
`CCNc1nc(N)nc(-c2cc(Cl)ccc2O)n1` gave INS promoter inh 62*, BB579 growth dn 9, MDM2 E3 inh -31, RAM inhibit 4, Yeast life ext -6 and Measles CPE 10.
`COc1ccc(CCn2c(C)cc(C(=O)CCl)c2C)cc1OC` gave INS promoter inh 30, MDM2 E3 inh -17 and RAM inhibit 2.
COc1ccc2cc(C(=O)O)ccc2c1 was read as INS promoter inh 9, BB579 growth dn 84*, MDM2 E3 inh -1, RAM inhibit -1, Yeast life ext -29 and Measles CPE 2.
For COc1ccc(NC(=O)c2ccc(-c3ccccc3Cl)o2)cc1 the results were INS promoter inh 19, BB579 growth dn -51, RAM inhibit 8.7*, Yeast life ext -3 and Measles CPE 3.
`COc1cc(/C=N/NC(=O)Cc2ccccc2)ccc1Oc1ccc([N+](=O)[O-])cc1[N+](=O)[O-]` gave INS promoter inh 36, BB579 growth dn -58, MDM2 E3 inh 10, RAM inhibit 1, Yeast life ext -3 and Measles CPE 43*.
CCOc1ccc(Nc2cc(C)nc(-n3nc(C)cc3C)n2)cc1 was read as INS promoter inh -186, BB579 growth dn 10, MDM2 E3 inh -9, RAM inhibit 0, Yeast life ext -8 and Measles CPE 43*.
Cc1ccc(NC(=O)CSc2nnc(-c3ccncc3)o2)cc1C was read as MDM2 E3 inh -10 and RAM inhibit 2.
Screening COc1ccc(CCNC(=O)c2c(O)c3cccc4c3n(c2=O)CC4)cc1 returned INS promoter inh 40, BB579 growth dn -55, MDM2 E3 inh 0, RAM inhibit 8.5*, Yeast life ext 30 and Measles CPE 0.
Brc1ccc2ncc(Br)cc2c1 was read as INS promoter inh 14, BB579 growth dn -14, MDM2 E3 inh 4, RAM inhibit 1, Yeast life ext -4 and Measles CPE 25.
COC(=O)C1CSC(C(=O)OC)N1C(=O)CN1CCN(c2ccccc2)CC1 (stereo not drawn) was read as MDM2 E3 inh -25 and RAM inhibit 2.
Screening CCCc1nc(N2CCOCC2)c(C#N)c2c1CCCC2 returned INS promoter inh -14, BB579 growth dn -18, MDM2 E3 inh 6, RAM inhibit -1, Yeast life ext -18 and Measles CPE 29.
`O=c1oc2ccccc2cc1-c1cn2cccnc2n1` gave BB579 growth dn 53*, MDM2 E3 inh 14, RAM inhibit -1, Yeast life ext -19 and Measles CPE 5.
For O=C(Nc1ccc(Cl)cc1)Nc1ccc(S(=O)(=O)Nc2ncccn2)cc1 the results were RAM inhibit 5.
